Reference: BindingDB's records for doi:10.1021/jm0010217 (Menarini Ricerche, 2000)
Bridge positions count the residues as written; N and C are the ends. Square brackets hold non-standard residues; d marks the D form. Peptide text beside a SMILES is read from it. * marks the point of attachment. NH(β-GlcNAc) = CC(=O)N[C@@H]1[C@@H](O)[C@H](O)[C@@H](CO)O[C@H]1N*; Dap = NC[C@H](N)C(=O)O

Legend:
[1] = target: T1, Substance-K receptor (Homo sapiens, UniProt P21452); assay: Compound was evaluated for Kd value against [3H]-SR- 48968 on the Wild-type tachykinin receptor 2
T1 sequence (P21452 whole entry): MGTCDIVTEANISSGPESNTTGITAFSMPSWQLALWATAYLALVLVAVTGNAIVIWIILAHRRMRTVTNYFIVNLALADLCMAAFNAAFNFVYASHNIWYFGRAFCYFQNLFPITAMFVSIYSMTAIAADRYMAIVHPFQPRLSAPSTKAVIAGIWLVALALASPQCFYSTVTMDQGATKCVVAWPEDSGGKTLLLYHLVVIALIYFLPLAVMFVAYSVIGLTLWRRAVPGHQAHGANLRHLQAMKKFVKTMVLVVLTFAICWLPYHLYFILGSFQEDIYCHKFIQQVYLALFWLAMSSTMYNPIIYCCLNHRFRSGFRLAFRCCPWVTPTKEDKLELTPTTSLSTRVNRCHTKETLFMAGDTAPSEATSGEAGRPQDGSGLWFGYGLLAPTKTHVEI

[2] = target: T2, Substance-K receptor (Homo sapiens, UniProt P21452, F270A); assay: Compound was evaluated for Kd value against [3H]-SR- 48968 on the Phe270Ala mutated human NK-2 receptor
T2 sequence (P21452 whole entry): T1 sequence (P21452 whole entry)

[3] = target: T3, Substance-K receptor (Homo sapiens, UniProt P21452, Y266F); assay: Compound was evaluated for Kd value against [3H]-SR- 48968 on the Tyr266Phe mutated human NK-2 receptor
T3 sequence (P21452 whole entry): T1 sequence (P21452 whole entry)

[4] = target: T4, Substance-K receptor (Homo sapiens, UniProt P21452, Y206F); assay: Compound was evaluated for Kd value against [3H]-SR- 48968 on the Tyr206Phe mutated human NK-2 receptor
T4 sequence (P21452 whole entry): T1 sequence (P21452 whole entry)

[5] = target: T1, Substance-K receptor; assay: Compound was evaluated for Kd value against [125I]NKA on the Wild-type tachykinin receptor 2
[6] = target: T4, Substance-K receptor; assay: Compound was evaluated for Kd value against [125I]-NKA on the Tyr206Phe mutated human NK-2 receptor
[7] = target: T3, Substance-K receptor; assay: Compound was evaluated for Kd value against [125I]NKA on the Tyr266Phe mutated human NK-2 receptor
[8] = target: T1, Substance-K receptor; assay: (§1) Compound was evaluated for Kd value against [3H]-SR- 48968 on the Tyr206Ala mutated human NK-2 receptor
[9] = target: T5, Substance-K receptor (Homo sapiens, UniProt P21452, Y206A); assay: as §1
T5 sequence (P21452 whole entry): T1 sequence (P21452 whole entry)

[10] = target: T4, Substance-K receptor; assay: Compound was evaluated for Kd value against [125I]NKA on the Tyr206Phe mutated human NK-2 receptor
Method in brief: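 Human NK-2 receptor carrying the point mutation, transfected into CHO cells. Radioligand binding with [125I]NKA.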

Row | Kd [1] [nM] | Kd [2] [nM] | Kd [3] [nM] | Kd [4] [nM] | Kd [5] [nM] | Kd [6] [nM] | Kd [7] [nM] | Kd [8] [nM] | Kd [9] [nM] | Kd [10] [nM] | SMILES
1 | 4.4 | 291 | 48 | 1.9 | 2.1 | 3.1 | 26 | > 1000 | – | – | CC(=O)N[C@@H]1[C@@H](O)[C@H](O)[C@@H](CO)O[C@H]1NC(=O)C[C@@H]1NC(=O)[C@H](CC(C)C)NC(=O)[C@@H]2CNC(=O)C[C@H](NC1=O)C(=O)N[C@@H](Cc1c[nH]c3ccccc13)C(=O)N[C@@H](Cc1ccccc1)C(=O)N2 (cyclo(D(NH(β-GlcNAc))DWF[Dap]L); lactam 2-5)
2 | 10 | 208 | 48 | 1.3 | 2.7 | – | 34 | – | 1960 | 3.6 | O=C1CCC(=O)N[C@@H](Cc2c[nH]c3ccccc23)C(=O)N[C@@H](Cc2ccccc2)C(=O)N[C@H](Cc2ccccc2)CN1 [MEN-11558]
